These results are taken from ChEMBL document CHEMBL1177840, “Trifluoromethyl-promoted homocamptothecins: synthesis and biological activity” (Eur J Med Chem, 2010).

Each structure is given as a SMILES string. Activity calls are given as the source filed them. The rule behind the calls is not given here.

Data set [1] deals with A549. Put plainly: Cytotoxicity against human A549 cells after 3 days by MTT assay. The conditions noted are these: A549, 3 days. (Tetrazolium dyes change colour on reduction, which living cells bring about.)
For data set [2], the system named is LoVo. Briefly: Cytotoxicity against human LoVo cells after 3 days by MTT assay.
For data set [3], the system named is MDA-MB-435. Put plainly: Cytotoxicity against human MDA-MB-435 cells after 3 days by MTT assay. The conditions noted are these: MDA-MB-435, 3 days.
The test system of data set [4] is Lewis lung carcinoma cell line. Put plainly: Antitumor activity against mouse LLC transplanted in C57BL/6 mouse assessed as tumor growth inhibition at 0.5 mg/kg, ip qd for 5 days. The conditions noted are these: 120 h, route intraperitoneal. The format is functional. In short, it runs like this: (§1)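 Male C57BL/6 mice (18–20 g) received Lewis lung carcinoma cells subcutaneously in the right axilla. Starting 3 days after implantation, they were dosed i.p. once daily for 5 consecutive days; controls received normal saline. Tumors were excised and weighed on day 14 post-implantation. Growth inhibition was calculated from the average tumor weight of the test group versus the control group.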

Data set [5] deals with Lewis lung carcinoma cell line. Briefly: Antitumor activity against mouse LLC transplanted in C57BL/6 mouse assessed as tumor weight at 0.5 mg/kg, ip qd for 5 days (RVb = 1.8 +/- 0.47 g). The conditions noted are these: route intraperitoneal. Type of data set: functional. In short, it runs like this: as §1
Data set [6] relates to Mus musculus. Put plainly: Toxicity in C57BL/6 mouse assessed as body weight at 0.5 mg/kg, ip qd for 5 days ( RVb = 19.06 +/- 1.35 g). The format is organism-based. Set-up: dose 0.5 mg/kg, route intraperitoneal. The conditions noted are these: in vivo, 120 h.
The subject of data set [7] is Mus musculus. Briefly: Toxicity in C57BL/6 mouse at 0.5 mg/kg, ip qd for 5 days. Type of data set: organism-based. Set-up: dose 0.5 mg/kg, route intraperitoneal. The conditions noted are these: in vivo, 120 h.
In data set [8] the target is T1, Topoisomerase I (Bos taurus) (UniProt Q2HPH0).
T1 sequence (whole entry): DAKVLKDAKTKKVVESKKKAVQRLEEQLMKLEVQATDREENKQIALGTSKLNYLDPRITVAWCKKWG
Briefly: Inhibition of calf thymus topoisomerase 1-mediated relaxation of supercoiled pBR322 by agarose gel electrophoresis. In short, it runs like this: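 Reactions incubated 15 min at 37 °C, then stopped with SDS (0.5% final). After loading buffer was added, products were separated on 0.8% agarose in TAE buffer for 40 min at 120 V. Gels were stained with ethidium bromide at room temperature and photographed under UV transillumination.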

In the case of `CCC1(O)CC(=O)OCc2c1cc1n(c2=O)Cc2c-1nc1ccc(OC)cc1c2C(F)(F)F` (racemic), the values for the concentration for half-maximal inhibition (IC50) in data set [1], in data set [2] and in data set [3] were 0.832 µM, 14.6 µM and 21.4 µM, respectively.
With `CCC1(O)CC(=O)OCc2c1cc1n(c2=O)Cc2c-1nc1ccc(Br)cc1c2C(F)(F)F` (racemic), the IC50 in data set [1] is 27.9 µM; in data set [2], 13.3 µM; in data set [3], 11 µM.
For `CCC1(O)CC(=O)OCc2c1cc1n(c2=O)Cc2c-1nc1ccc(OC)cc1c2C` (centres undefined), in that order: 3.52 µM, 1.32 µM and 2.61 µM.
Consider `CC[C@@]1(O)C(=O)OCc2c1cc1n(c2=O)Cc2cc3c(CN(C)C)c(O)ccc3nc2-1` [TOPOTECAN], for which, in data set [4], the inhibition in vivo at 0.5 mg/kg worked out at 47.5%. For the same molecule, the Activity in data set [5] is listed as 0.94 g; in data set [6] it was 19.24 g; in data set [7], “Non-toxic”.
Consider `CCC1(O)CC(=O)OCc2c1cc1n(c2=O)Cc2c-1nc1ccccc1c2C(F)(F)F` (racemic), for which the inhibition entry in data set [8] was “Active”. For the same molecule, in data set [4], the inhibition in vivo at 0.5 mg/kg was found to be 45.6%. The Activity in data set [5] is recorded as 0.98 g; in data set [6], 19.16 g; in data set [7] it was “Non-toxic”. Besides, the concentration for half-maximal inhibition (IC50) was determined as 0.313 µM in data set [1], 1.29 µM in data set [2] and 2.33 µM in data set [3].
In the case of `CCC1(O)CC(=O)OCc2c1cc1n(c2=O)Cc2c-1nc1ccc(O)cc1c2C(F)(F)F` (racemic), the IC50 in data set [1] was 16.2 µM; in data set [2], 4.01 µM; in data set [3] it was 11.2 µM.
For `CCC1(O)CC(=O)OCc2c1cc1n(c2=O)Cc2c-1nc1ccc(Br)cc1c2C` (centres undefined), in that order: 29.1 µM, 2.31 µM and 30.9 µM.
For `CCC1(O)CC(=O)OCc2c1cc1n(c2=O)Cc2c-1nc1ccccc1c2C` (centres undefined), the inhibition entry in data set [8] is “Active”. In addition, the inhibition in vivo at 0.5 mg/kg in data set [4] was 41.2%. Further, the Activity was 1.06 g in data set [5], 18.8 g in data set [6] and “Non-toxic” in data set [7]. Moreover, the 50% inhibitory concentration (IC50) in data set [1] was determined as 0.468 µM; in data set [2], 1.16 µM; in data set [3], 3.88 µM.
In the case of `CCC1(O)CC(=O)OCc2c1cc1n(c2=O)Cc2c-1nc1cccc(OC)c1c2C` (centres undefined), in data set [4], the inhibition in vivo at 0.5 mg/kg was found to be 23.2%. The results for the Activity in data set [5], in data set [6] and in data set [7] were 1.38 g, 19.77 g and “Non-toxic”, respectively. In addition, the half-inhibitory concentration (IC50) is 10.9 µM in data set [1], 5.47 µM in data set [2] and 7.73 µM in data set [3].
As for `CCC1(O)CC(=O)OCc2c1cc1n(c2=O)Cc2c-1nc1ccc(C(F)(F)F)cc1c2C(F)(F)F` (racemic), the 50% inhibitory concentration (IC50) in data set [1] worked out at 20.3 µM; in data set [2], 22.9 µM; in data set [3], 5.32 µM.
For `CCC1(O)CC(=O)OCc2c1cc1n(c2=O)Cc2c-1nc1ccc(C(F)(F)F)cc1c2C` (centres undefined), in that order: more than 225 µM, more than 225 µM and more than 225 µM.
Regarding `CCC1(O)CC(=O)OCc2c1cc1n(c2=O)Cc2c-1nc1cccc(OC)c1c2C(F)(F)F` (racemic), the figures for the 50% inhibitory concentration (IC50) in data set [1], in data set [2] and in data set [3] were 5.13 µM, 3.43 µM and 2.87 µM, respectively.
On to `CCC1(O)CC(=O)OCc2c1cc1n(c2=O)Cc2c-1nc1ccc(O)cc1c2C` (centres undefined), for which the figures for the IC50 in data set [1], in data set [2] and in data set [3] were 9.89 µM, 7.09 µM and 3.39 µM, respectively.

As usually defined, the IC50 is the concentration that gives 50% inhibition. Read a low IC50 as inhibition by little substance. Usually inhibition in vivo stands for the share of the control response that was lost under treatment.
